This note sets out measurements from ChEMBL document CHEMBL3600355, “The importance of the 6- and 7-positions of tetrahydroisoquinolines as selective antagonists for the orexin 1 receptor” (Bioorg Med Chem, 2015).

Active and inactive are the calls of the source. The calls are words filed in the database; no cut-off is given here. Bounds are passed on as bounds.

Assay [1] concerns the target T1, Orexin/Hypocretin receptor type 1 (Homo sapiens) (UniProt O43613).
T1 sequence (whole entry): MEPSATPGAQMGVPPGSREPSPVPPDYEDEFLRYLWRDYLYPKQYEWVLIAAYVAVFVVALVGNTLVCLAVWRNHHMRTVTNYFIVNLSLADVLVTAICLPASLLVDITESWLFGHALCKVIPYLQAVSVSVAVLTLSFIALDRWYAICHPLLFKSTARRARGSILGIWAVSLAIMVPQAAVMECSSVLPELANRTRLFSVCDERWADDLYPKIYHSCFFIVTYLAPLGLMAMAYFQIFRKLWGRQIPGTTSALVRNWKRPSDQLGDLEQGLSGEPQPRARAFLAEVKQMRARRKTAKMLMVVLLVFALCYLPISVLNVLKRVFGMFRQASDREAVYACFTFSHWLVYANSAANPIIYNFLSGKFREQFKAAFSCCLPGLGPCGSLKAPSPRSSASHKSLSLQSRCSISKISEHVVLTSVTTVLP
Description: Agonist activity at human OX1 receptor expressed in CHO-RD-HGA16 cells assessed as induction of calcium mobilization at 10 uM measured every 1.52 secs over 60 secs by calcium 5 dye-based fluorescence assay. The assay is classed as functional, cell-based. The method, boiled down:
(§1)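 Stable CHO-RD-HGA16 lines overexpressing human OX1 or OX2, plated overnight at 25,000 cells/well, 37°C, 5% CO2. Loaded 45 min with Calcium 5 dye in HBSS/20 mM HEPES/2.5 mM probenecid, pH 7.4. Compound tested alone at 10 μM; fluorescence (ex 485/em 525 nm) read every 1.52 s for 60 s.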
Background: Calcium assays in cells follow changes in intracellular calcium, usually with a dye or a luminescent sensor.

For assay [2], the target named is T2, Orexin receptor type 2 (Homo sapiens) (UniProt O43614).
T2 sequence (whole entry): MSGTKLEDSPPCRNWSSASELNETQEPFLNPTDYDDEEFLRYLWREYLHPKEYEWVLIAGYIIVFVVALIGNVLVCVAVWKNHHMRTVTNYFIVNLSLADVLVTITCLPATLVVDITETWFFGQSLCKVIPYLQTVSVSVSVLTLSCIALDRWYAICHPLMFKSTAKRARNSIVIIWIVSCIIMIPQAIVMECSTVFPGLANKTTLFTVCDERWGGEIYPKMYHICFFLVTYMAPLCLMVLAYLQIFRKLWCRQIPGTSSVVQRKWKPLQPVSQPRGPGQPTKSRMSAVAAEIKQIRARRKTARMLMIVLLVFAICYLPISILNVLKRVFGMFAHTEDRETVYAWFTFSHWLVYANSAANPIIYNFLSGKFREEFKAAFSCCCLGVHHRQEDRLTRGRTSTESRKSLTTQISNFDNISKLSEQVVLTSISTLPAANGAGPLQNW
The assay can be described thus: Antagonist activity at human OX2 receptor expressed in CHO-RD-HGA16 cells assessed as inhibition of orexin-A-induced calcium mobilization at 10 uM preincubated for 15 mins followed by orexin-A addition measured every 1.52 secs over 60 secs by calcium 5 dye-based fluorescence assay relative to control. The assay is classed as functional, cell-based. The method, boiled down:
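OX2 stable CHO-RD-HGA16 cells, Calcium 5 dye-loaded, were pre-incubated 15 min at 37°C with compound at 10 μM before orexin A addition. Calcium fluorescence was read every 1.52 s for 60 s and percent inhibition of the orexin A response recorded.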

For assay [3], the target named is T2, Orexin receptor type 2 (Homo sapiens). Description: Agonist activity at human OX2 receptor expressed in CHO-RD-HGA16 cells assessed as induction of calcium mobilization at 10 uM measured every 1.52 secs over 60 secs by calcium 5 dye-based fluorescence assay. The assay is classed as functional, cell-based. The method, boiled down:
as §1

Assay [4] addresses T1, Orexin/Hypocretin receptor type 1 (Homo sapiens). Description: Competitive antagonist activity at human OX1 receptor expressed in CHO-RD-HGA16 cells assessed as inhibition of orexin-A-induced calcium mobilization compound treated simultaneous with orexin-A by fluorescence assay. The assay is classed as functional, cell-based. The method, boiled down: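 Antagonist and orexin A were added simultaneously to Calcium 5-loaded human OX1 CHO-RD-HGA16 cells, with calcium mobilization curve-shift measured. Data are composites of at least three experiments in duplicate.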

For assay [5] the target is unchanged. The assay can be described thus: Competitive antagonist activity at human OX1 receptor expressed in CHO-RD-HGA16 cells assessed as inhibition of orexin-A-induced calcium mobilization preincubated for 1 hr followed by orexin-A addition measured every 1.52 secs over 60 secs by calcium 5 dye-based fluorescence assay. The assay is classed as functional, cell-based. The method, boiled down:
(§2)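 Curve-shift assay in human OX1 CHO-RD-HGA16 cells, with antagonist–receptor pre-incubation lengthened to 45 min or 1 hr before orexin A addition. Calcium 5 fluorescence was monitored, and each point is a composite of at least three experiments in duplicate.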

For assay [6] the target is unchanged. Description: Competitive antagonist activity at human OX1 receptor expressed in CHO-RD-HGA16 cells assessed as inhibition of orexin-A-induced calcium mobilization preincubated for 45 mins followed by orexin-A addition measured every 1.52 secs over 60 secs by calcium 5 dye-based fluorescence assay. The assay is classed as functional, cell-based. The method, boiled down:
as §2

Assay [7] shares this target. The assay can be described thus: Insurmountable antagonist activity at human OX1 receptor expressed in CHO-RD-HGA16 cells assessed as inhibition of orexin-A-induced calcium mobilization preincubated for 15 mins followed by orexin-A addition measured every 1.52 secs over 60 secs by calcium 5 dye-based fluorescence assay. The assay is classed as functional, cell-based. The method, boiled down:
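Human OX1 or OX2 stable CHO-RD-HGA16 cells were dye-loaded with Calcium 5, then given a single compound concentration for 15 min at 37°C. Orexin A serial dilutions were added at 19 s and fluorescence read every 1.52 s over 60 s. Orexin A EC50 curves were run with and without compound and fitted to a three-parameter logistic. Apparent Ke was taken from the right-shift; three independent experiments in duplicate, N=2 where Ke >10 μM.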

For assay [8], the species on record is Homo sapiens. Description: Selectivity for human OX1 receptor over human OX2 receptor.
The species named for assay [9] is Homo sapiens. The assay can be described thus: Selectivity ratio of Ke(app) for human OX2 receptor to Ke(app) for human OX1 receptor.

`CCOC(=O)CNc1ccc2c(c1)CCN(CC(=O)NCc1ccccc1)C2Cc1ccc(OC)c(OC)c1` (stereo unspecified): the result in assay [1] and in assay [3] was inactive. For the same molecule, the inhibition (in general, the percentage by which the read-out fell short of the control) in [2] is less than 50%.
Take `CCOC(=O)CCCOc1ccc2c(c1)CCN(CC(=O)NCc1ccccc1)C2Cc1ccc(OC)c(OC)c1` (stereo unspecified): the result in [1] and in assay [3] was inactive. For the same molecule, the inhibition in [2] is less than 50%. For the same molecule, the inhibition entry in [4], in assay [6] and in assay [7] was “Active” each time. In assay [5], the Ke(app) is 1000 nM.
`CCOc1ccc2c(c1)C(Cc1ccc(OC)c(OC)c1)N(CC(=O)NCc1ccccc1)CC2` (stereo unspecified): the Ratio Ke in the assay filed under Homo sapiens [8] came to 268. Besides, the result in assay [1] and in assay [3] was inactive. Moreover, the inhibition in assay [2] is less than 50%.
In the case of `COc1ccc(CC2c3cc(OC(C)C)ccc3CCN2CC(=O)NCc2ccccc2)cc1OC` (stereo unspecified), the Ratio Ke in the assay listed under Homo sapiens [8] came out at 201. For the same molecule, the result in [1] and in assay [3] was inactive. Further, the inhibition in [2] was less than 50%.
In the case of `COc1ccc(CCNc2ccc3c(c2)CCN(CC(=O)NCc2ccccc2)C3Cc2ccc(OC)c(OC)c2)cc1OC` (stereo unspecified), in assay [2], the inhibition was less than 50%. Moreover, the inhibition entry in assay [4], in assay [5] and in assay [7] was “Active” in each case. For the same molecule, the Ke(app) in assay [6] came to 2180 nM.
Take `CCCCOc1ccc2c(c1)C(Cc1ccc(OC)c(OC)c1)N(CC(=O)NCc1ccccc1)CC2` (stereo unspecified): the result in [1] and in assay [3] was inactive. For the same molecule, in assay [2], the inhibition is less than 50%.
With `CCOC(=O)CCNc1ccc2c(c1)CCN(CC(=O)NCc1ccccc1)C2Cc1ccc(OC)c(OC)c1` (stereo unspecified), the outcome in [1] and in [3] was inactive. The inhibition in assay [2] is less than 50%.
Regarding `COc1ccc(CC2c3ccc(NCCCC(=O)OC(C)(C)C)cc3CCN2CC(=O)NCc2ccccc2)cc1OC` (stereo unspecified), the inhibition in assay [2] was less than 50%. Further, the inhibition result in [4], in assay [6] and in [7] was “Active” each time. Moreover, in assay [5], the Ke(app) was determined as 1010 nM.
`CCOC(=O)CCCNc1ccc2c(c1)CCN(CC(=O)NCc1ccccc1)C2Cc1ccc(OC)c(OC)c1` (stereo unspecified): the outcome in assay [1] and in assay [3] was inactive.
As for `COc1ccc2c(c1)C(Cc1ccc(OC)c(OC)c1)N(CC(=O)NCc1ccccc1)CC2` (stereo unspecified), the outcome in [1] and in [3] was inactive.
As to `CCCOc1ccc2c(c1)C(Cc1ccc(OC)c(OC)c1)N(CC(=O)NCc1ccccc1)CC2` (stereo unspecified), the outcome in assay [1] and in [3] was inactive. In the assay filed under Homo sapiens [9], the Ratio Ke is 108.
For `CCCN(C)c1ccc2c(c1)CCN(CC(=O)NCc1ccccc1)C2Cc1ccc(OC)c(OC)c1` (stereo unspecified), the result in assay [1] and in [3] was inactive. Besides, in assay [2], the inhibition was less than 50%.
As to `CCCCCCNc1ccc2c(c1)CCN(CC(=O)NCc1ccccc1)C2Cc1ccc(OC)c(OC)c1` (stereo unspecified), the inhibition in [2] is less than 50%.
For `COc1ccc(CC2c3ccc(NCCCCOc4ccccc4)cc3CCN2CC(=O)NCc2ccccc2)cc1OC` (stereo unspecified), in [2], the inhibition is less than 50%.
